Compounds with a hit are over-represented: about 2.2% of the library has one in this group of screens.
Rin1-Abl PPI inh = inhibitors of human Rin1-Abl protein interaction; TR-FRET Rin1/Abl binding, biochemical; inhibition, % at 7.35 µM; actives 0.4% (n = 360,000); AID 588664; in the data active means inhibition above about 5%, passing the limit was not always enough
UBC13 polyUb = inhibitors of human UBC13 polyubiquitin chain formation; P61088; TR-FRET; inhibition, % at 20 µM; actives 0.47% (n = 330,000); AID 485273; in the data active means inhibition above about 45%, passing the limit was not always enough
Apaf-1 inh = blocks human Apaf-1 apoptosome activity; inhibition, % at 20 µM; reconstituted apoptosome caspase-3 activity, DEVD-Rh110 fluorescence; actives 0.71% (n = 330,000); active means inhibition of at least 40% at 20 µM
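Material: cell-free apoptosome with Apaf-1, procaspase-3 and caspase-9; Buffer or medium: Hepes pH 7.5 with detergent and BSA; Reagent: cytochrome c trigger plus (Z-DEVD)2-Rh110 caspase-3 substrate; Times: compound with Apaf-1, dATP, procaspase-3 30 min, then 50 min reaction, room temperature; Technique: Rh110 fluorescence intensity.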
UBC9 SUMO inh = inhibitors of human SUMOylation (UBC9). HTRF SUMOylation assay, SAE1/SAE2 + UBC9, in vitro. inhibition, % at 35 µM. actives 0.36% (n = 290,000). AID 2006; in the data active means inhibition above about 50%, passing the limit was not always enough
PAD4 inh = inhibitors of human PAD4 | recombinant PAD4, RCA probe fluorescence polarization | inhibition, % at 6.36 µM | actives 0.41% (n = 330,000);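 active means percent inhibition above a cutoff equal to the mean of all tested compounds plus 3 SD, cut at about 15% in these data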
GSTO1 inh = counter-screen for RBBP9 inhibitors: inhibitors of human GSTO1 | P78417 | recombinant GSTO1, activity-based probe fluorescence polarization | inhibition, % at 5.96 µM | actives 1.1% (n = 300,000);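 active means inhibition above the campaign mean inhibition plus 3 SD, cut at about 35% in these data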
Numbers stand for hits.

O=C(CCl)NC1CCCc2ccccc21 (centres undefined) was read as Rin1-Abl PPI inh inactive, UBC13 polyUb inactive, Apaf-1 inh inactive, UBC9 SUMO inh inactive, PAD4 inh inactive and GSTO1 inh 72.
For COc1ccc(CNS(=O)(=O)CCNC(=O)c2cccc(OC)c2)cc1 the results were Rin1-Abl PPI inh inactive, UBC13 polyUb inactive, Apaf-1 inh inactive, PAD4 inh inactive and GSTO1 inh inactive.
`Cc1ccc(Cn2ccsc2=NC(=O)CCl)cc1` gave Rin1-Abl PPI inh inactive, UBC13 polyUb inactive, Apaf-1 inh inactive, UBC9 SUMO inh inactive, PAD4 inh inactive and GSTO1 inh 84.
For CCC(=O)N1N=C(c2c(-c3ccccc3)c3cc(Cl)ccc3[nH]c2=O)CC1c1ccco1 (centres undefined) the results were Rin1-Abl PPI inh inactive, UBC13 polyUb inactive, Apaf-1 inh inactive, UBC9 SUMO inh 54, PAD4 inh inactive and GSTO1 inh inactive.
`O=C(COC(=O)c1ccc(Br)cc1)NCC1CCCO1` (centres undefined) gave Rin1-Abl PPI inh inactive, UBC13 polyUb inactive, Apaf-1 inh inactive and PAD4 inh inactive.
Screening Cc1ccc2nc(CCl)[n+]([O-])c(-c3ccccc3)c2c1 returned Rin1-Abl PPI inh inactive, UBC13 polyUb inactive, Apaf-1 inh inactive, UBC9 SUMO inh inactive, PAD4 inh inactive and GSTO1 inh 36.
`CN1CCC(CC(C(=O)N2CCCC2)(c2ccccc2)c2ccccc2)C1` (centres undefined) gave Rin1-Abl PPI inh inactive.
For CCCCCC(=O)Nc1nc(C)c(-c2csc(Nc3cc(OC)ccc3OC)n2)s1 the results were Rin1-Abl PPI inh inactive, UBC13 polyUb inactive, Apaf-1 inh inactive, UBC9 SUMO inh inactive, PAD4 inh inactive and GSTO1 inh inactive.
`O=C(O)/C=C/C(=O)Nc1ccc2c(c1)C(=O)c1ccccc1C2=O` gave Rin1-Abl PPI inh inactive, UBC13 polyUb inactive, Apaf-1 inh inactive, UBC9 SUMO inh inactive, PAD4 inh inactive and GSTO1 inh 37.
Screening CCC(NC(=O)Cc1c(C)c2c(cc(C)c3c(C)c(C)oc32)oc1=O)C(=O)O (centres undefined) returned Rin1-Abl PPI inh inactive, UBC13 polyUb inactive, Apaf-1 inh inactive and UBC9 SUMO inh 54.
Cc1nc2ccccc2c(=O)n1/N=C/c1ccccc1O was read as Rin1-Abl PPI inh inactive, UBC13 polyUb inactive, Apaf-1 inh inactive, UBC9 SUMO inh inactive, PAD4 inh inactive and GSTO1 inh inactive.
For COC(=O)CCC(=O)OC1(C)C(=O)C=C2C=C(C3CC3)N(C3CCCCC3)C=C2C1=O (centres undefined) the results were Rin1-Abl PPI inh inactive, UBC13 polyUb inactive, Apaf-1 inh 62.4, UBC9 SUMO inh inactive, PAD4 inh inactive and GSTO1 inh inactive.
For C[C@@H]1CCCCO[C@H](CN(C)S(=O)(=O)c2cccs2)[C@@H](C)CN([C@H](C)CO)C(=O)c2cc(NC(=O)C3CCCCC3)ccc2O1 the results were Rin1-Abl PPI inh inactive.
For Nc1nc(Cl)cc(N2CCC(c3cc(-c4ccc(Cl)cc4)n[nH]3)CC2)n1 the results were Rin1-Abl PPI inh inactive, UBC13 polyUb inactive, Apaf-1 inh inactive, UBC9 SUMO inh inactive, PAD4 inh inactive and GSTO1 inh inactive.
Screening O=C(C[C@H]1C/C=C\CC[C@H](Cc2ccc(F)cc2)C(=O)OCCNC1=O)NCCO returned Rin1-Abl PPI inh inactive, UBC13 polyUb inactive, Apaf-1 inh inactive and PAD4 inh inactive.
`Cc1cccc(Cc2c(C)nc3c(C(=O)N4CCN(Cc5ccc6c(c5)OCO6)CC4)cnn3c2C)c1` gave Rin1-Abl PPI inh inactive, UBC13 polyUb inactive, Apaf-1 inh inactive, UBC9 SUMO inh inactive, PAD4 inh inactive and GSTO1 inh 35.2.
Screening CCc1ccc(NS(=O)(=O)c2ccc3oc(=O)ccc3c2)cc1 returned Rin1-Abl PPI inh inactive, UBC13 polyUb inactive, Apaf-1 inh inactive, UBC9 SUMO inh inactive, PAD4 inh inactive and GSTO1 inh inactive.
`CC(C)c1onc(C(=O)NCCc2ccccc2)c1[N+](=O)[O-]` gave Rin1-Abl PPI inh inactive, UBC13 polyUb inactive, Apaf-1 inh inactive, UBC9 SUMO inh inactive, PAD4 inh inactive and GSTO1 inh 36.8.
CN(C)C(=O)CCCCCCCCC(=O)N(C)C was read as Rin1-Abl PPI inh inactive, UBC13 polyUb inactive, Apaf-1 inh inactive, UBC9 SUMO inh inactive, PAD4 inh inactive and GSTO1 inh inactive.
For Cc1ccc(NC(=O)C2=CC=CN3CCS(=O)(=O)N=C23)cc1 the results were Rin1-Abl PPI inh inactive, UBC13 polyUb inactive, Apaf-1 inh inactive and PAD4 inh inactive.

Screening data: PubChem, several laboratories
